Results published in ChEMBL document CHEMBL1148788 (J Med Chem, 2007).
“And” between values parts separate entries of the source, which are not always exact repeats. Equal values may be shown once. The source made the active and inactive calls. No cut-off for these calls is given here.

Columns and labels:
[1] = molecular target: T1, Neuronal acetylcholine receptor subunit alpha-7 (Homo sapiens, UniProt P36544)
Target sequence in this assay (P36544 whole entry): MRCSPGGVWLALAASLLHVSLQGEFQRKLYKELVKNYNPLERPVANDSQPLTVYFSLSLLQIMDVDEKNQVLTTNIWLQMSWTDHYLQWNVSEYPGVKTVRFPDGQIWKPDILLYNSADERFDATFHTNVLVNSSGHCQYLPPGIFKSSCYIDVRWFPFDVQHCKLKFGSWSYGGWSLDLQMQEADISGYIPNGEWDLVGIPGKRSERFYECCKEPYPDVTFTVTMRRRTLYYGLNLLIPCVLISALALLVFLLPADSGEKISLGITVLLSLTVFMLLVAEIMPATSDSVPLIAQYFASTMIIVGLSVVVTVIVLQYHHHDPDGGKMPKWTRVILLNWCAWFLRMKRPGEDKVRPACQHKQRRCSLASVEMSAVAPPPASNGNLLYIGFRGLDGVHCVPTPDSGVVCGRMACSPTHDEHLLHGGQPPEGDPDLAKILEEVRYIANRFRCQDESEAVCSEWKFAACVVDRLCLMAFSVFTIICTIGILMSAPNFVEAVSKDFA

[2] = Displacement of [3H]methyllycaconitine from chimeric alpha-7nAChR K145R mutant /5HT3A receptor in tsA201 cells; format: cell-based, Homo sapiens
Outline: (§1)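 tsA-201 cells transiently transfected with 4 µg WT or mutant α7/5-HT3A chimera and assayed 2 days later. Membranes washed twice at 50000g in 50 mM Tris-HCl pH 7.2. Incubated with 0.5 nM [3H]MLA and compound for 2.5 h at room temperature with shaking; nonspecific binding with 5 mM (S)-nicotine. PEI-soaked GF/C filtration, scintillation counting. Ki derived; duplicate, 3–7 experiments.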

[3] = Displacement of [3H]methyllycaconitine from chimeric alpha7nAChR W55Y mutant/5HT3A receptor in tsA201 cells; format: cell-based, Homo sapiens
Outline: as §1

[4] = Displacement of [3H]methyllycaconitine from chimeric alpha-7nAChR W55A mutant /5HT3A receptor in tsA201 cells; format: cell-based, Homo sapiens
Outline: as §1

[5] = molecular target: T2, Glycine receptor subunit alpha-1 (Homo sapiens, UniProt P23415); assay: Antagonist activity at human glycine alpha-1 receptor in HEK293 cells by FMP assay; format: functional, cell-based
T2 sequence (P23415 whole entry): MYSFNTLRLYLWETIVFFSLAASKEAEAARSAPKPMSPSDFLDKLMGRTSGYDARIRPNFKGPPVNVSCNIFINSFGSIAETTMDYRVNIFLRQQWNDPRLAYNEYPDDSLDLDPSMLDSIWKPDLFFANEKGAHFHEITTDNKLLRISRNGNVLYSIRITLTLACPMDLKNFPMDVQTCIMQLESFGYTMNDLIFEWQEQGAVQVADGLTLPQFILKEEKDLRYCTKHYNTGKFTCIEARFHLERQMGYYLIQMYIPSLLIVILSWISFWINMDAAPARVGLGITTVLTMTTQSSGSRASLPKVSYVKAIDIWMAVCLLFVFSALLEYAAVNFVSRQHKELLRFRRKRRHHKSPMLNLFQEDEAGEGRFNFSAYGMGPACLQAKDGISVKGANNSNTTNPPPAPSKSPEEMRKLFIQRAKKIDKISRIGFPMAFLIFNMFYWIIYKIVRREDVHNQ

[6] = molecular target: Neuronal acetylcholine receptor; alpha3/beta4 (Rattus norvegicus, UniProt P04757+P12392); assay: Displacement of [3H]epibatidine from recombinant rat alpha-3-beta-4 nAChr in HEK293 cell line; format: cell-based
tsA201 [7] = assay: Displacement of [3H]methyllycaconitine from chimeric alpha-7nAChR W149A mutant/5HT3A receptor in tsA201 cells; format: cell-based; details: Homo sapiens
Outline: as §1

[8] = Antagonist activity at human alpha7nAChR Y93A mutant co-expressed with human Ric3 in tsA201 cells by FMP assay; format: functional, cell-based
tsA201 [9] = assay: Displacement of [3H]methyllycaconitine from chimeric alpha-7nAChR Y93A mutant/5HT3A receptor in tsA201 cells; format: cell-based; details: Homo sapiens
Outline: as §1

[10] = Displacement of [3H]methyllycaconitine from chimeric alpha-7nAChR Y195F mutant/5HT3A receptor in tsA201 cells; format: cell-based, Homo sapiens
Outline: as §1

[11] = molecular target: T1, Neuronal acetylcholine receptor subunit alpha-7; assay: Displacement of [3H]methyllycaconitine from chimeric alpha7nAChR/5HT3A in tsA201 cells; format: cell-based
Target sequence in this assay (P36544 23-502 limits assumed): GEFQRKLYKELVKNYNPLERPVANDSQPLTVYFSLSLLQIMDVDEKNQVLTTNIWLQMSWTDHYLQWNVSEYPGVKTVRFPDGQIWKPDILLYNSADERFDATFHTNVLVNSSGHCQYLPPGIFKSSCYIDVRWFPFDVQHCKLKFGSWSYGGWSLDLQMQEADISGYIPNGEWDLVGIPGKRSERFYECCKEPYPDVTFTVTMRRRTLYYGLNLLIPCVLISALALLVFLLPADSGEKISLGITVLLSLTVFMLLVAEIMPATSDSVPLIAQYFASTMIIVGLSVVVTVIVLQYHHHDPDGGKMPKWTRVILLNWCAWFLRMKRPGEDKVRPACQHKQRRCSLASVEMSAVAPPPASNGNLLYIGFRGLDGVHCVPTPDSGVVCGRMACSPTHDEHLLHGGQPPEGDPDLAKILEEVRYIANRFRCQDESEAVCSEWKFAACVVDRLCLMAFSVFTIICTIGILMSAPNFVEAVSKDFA

[12] = molecular target: T1, Neuronal acetylcholine receptor subunit alpha-7; assay: Displacement of [3H]methyllycaconitine from alpha7 nAChR in tsA201 cells co-expressed with Ric3; format: cell-based
Target sequence in this assay (P36544 whole entry): as the sequence (P36544 whole entry) above

[13] = Antagonist activity at human alpha-7 nAChR Y195A mutant coexpressed with human Ric3 in tsA201 cells by FMP assay; format: functional, cell-based
[14] = molecular target: T3, 5-hydroxytryptamine receptor 3A (Homo sapiens, UniProt P46098); assay: Antagonist activity at human 5HT3A receptor expressed in HEK293 cells by FMP assay; format: functional, cell-based
T3 sequence (P46098 whole entry): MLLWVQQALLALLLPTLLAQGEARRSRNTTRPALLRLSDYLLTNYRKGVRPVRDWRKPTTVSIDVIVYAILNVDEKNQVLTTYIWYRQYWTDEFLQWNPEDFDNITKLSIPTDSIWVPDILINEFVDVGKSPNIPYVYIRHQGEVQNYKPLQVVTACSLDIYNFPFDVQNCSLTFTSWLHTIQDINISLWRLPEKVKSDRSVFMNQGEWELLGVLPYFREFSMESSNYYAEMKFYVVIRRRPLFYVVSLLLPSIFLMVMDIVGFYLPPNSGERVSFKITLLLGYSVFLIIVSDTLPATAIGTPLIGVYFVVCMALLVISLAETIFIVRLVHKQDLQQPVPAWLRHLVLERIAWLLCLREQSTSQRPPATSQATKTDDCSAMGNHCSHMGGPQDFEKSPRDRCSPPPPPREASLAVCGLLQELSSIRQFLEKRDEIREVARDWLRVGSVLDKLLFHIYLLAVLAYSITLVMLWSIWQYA

[15] = Displacement of [3H]methyllycaconitine from chimeric alpha7nAChR R79A mutant/5HT3A receptor R79A mutant in tsA201 cells; format: cell-based, Homo sapiens
Outline: as §1

[16] = molecular target: T3, 5-hydroxytryptamine receptor 3A; assay: Displacement of [3H]GR65630 from human 5HT3A receptor in HEK293 cells; format: cell-based
[17] = molecular target: Neuronal acetylcholine receptor; alpha4/beta2 (Rattus norvegicus, UniProt P09483+P12390); assay: Displacement of [3H]epibatidine from rat recombinant alpha-4-beta-2 nAChR in HEK293 cell line; format: cell-based
[18] = Antagonist activity at human alpha-7 nAChR Y188A mutant coexpressed with human Ric3 in tsA201 cells by FMP assay; format: functional, cell-based
[19] = Displacement of [3H]methyllycaconitine from chimeric alpha-7nAChR S150A mutant/5HT3A receptor in tsA201 cells; format: cell-based, Homo sapiens
Outline: as §1

[20] = Displacement of [3H]methyllycaconitine from chimeric alpha-7nAChR D197A mutant/5HT3A receptor in tsA201 cells; format: cell-based, Homo sapiens
Outline: as §1

cells = format: functional, cell-based; details: Homo sapiens, HEK293
[21] = molecular target: T1, Neuronal acetylcholine receptor subunit alpha-7; assay: Antagonist activity at human alpha-7 nAChR in tsA201 cells coexpressed with Ric3 by FMP assay; format: functional, cell-based
Target sequence in this assay (P36544 whole entry): as the sequence (P36544 whole entry) above

tsA201 [22] = assay: Displacement of [3H]methyllycaconitine from chimeric alpha-7nAChR W149Y mutant/5HT3A receptor W149Y mutant in tsA201 cells; format: cell-based; details: Homo sapiens
Outline: as §1

[23] = Displacement of [3H]methyllycaconitine from chimeric alpha-7nAChR Y168A mutant/5HT3A receptor in tsA201 cells; format: cell-based, Homo sapiens
Outline: as §1

Sequence of Neuronal acetylcholine receptor; alpha4/beta2 (P09483 whole entry): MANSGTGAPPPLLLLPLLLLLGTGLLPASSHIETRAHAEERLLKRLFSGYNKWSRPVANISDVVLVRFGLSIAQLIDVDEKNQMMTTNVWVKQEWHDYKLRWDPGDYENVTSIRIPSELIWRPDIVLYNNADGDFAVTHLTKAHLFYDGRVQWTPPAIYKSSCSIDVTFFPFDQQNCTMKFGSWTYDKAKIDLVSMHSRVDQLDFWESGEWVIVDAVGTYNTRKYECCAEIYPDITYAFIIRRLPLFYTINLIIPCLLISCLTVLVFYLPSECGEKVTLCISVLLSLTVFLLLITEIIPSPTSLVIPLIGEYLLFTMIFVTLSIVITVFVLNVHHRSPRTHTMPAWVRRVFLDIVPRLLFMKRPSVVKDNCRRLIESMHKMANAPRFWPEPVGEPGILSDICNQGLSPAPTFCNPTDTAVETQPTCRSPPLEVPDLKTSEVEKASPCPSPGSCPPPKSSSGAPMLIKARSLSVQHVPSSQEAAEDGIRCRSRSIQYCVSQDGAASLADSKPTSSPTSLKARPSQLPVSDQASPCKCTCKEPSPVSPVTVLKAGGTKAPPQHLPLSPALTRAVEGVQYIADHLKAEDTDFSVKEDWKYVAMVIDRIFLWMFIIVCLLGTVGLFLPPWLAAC
Sequence of Neuronal acetylcholine receptor; alpha4/beta2 (P12390 whole entry): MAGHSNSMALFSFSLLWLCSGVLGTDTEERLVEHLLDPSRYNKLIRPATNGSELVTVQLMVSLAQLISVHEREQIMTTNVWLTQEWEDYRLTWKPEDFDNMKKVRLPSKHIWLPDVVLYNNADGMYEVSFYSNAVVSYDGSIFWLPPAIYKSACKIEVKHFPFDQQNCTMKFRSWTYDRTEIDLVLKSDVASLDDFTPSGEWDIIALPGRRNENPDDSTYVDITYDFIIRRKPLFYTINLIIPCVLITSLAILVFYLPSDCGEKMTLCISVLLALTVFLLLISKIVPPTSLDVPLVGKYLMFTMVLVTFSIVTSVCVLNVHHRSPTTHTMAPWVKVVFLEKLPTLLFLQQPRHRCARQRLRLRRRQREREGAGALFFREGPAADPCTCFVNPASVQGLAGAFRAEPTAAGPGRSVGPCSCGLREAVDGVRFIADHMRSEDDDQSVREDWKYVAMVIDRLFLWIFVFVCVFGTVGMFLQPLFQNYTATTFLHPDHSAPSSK
Sequence of Neuronal acetylcholine receptor; alpha3/beta4 (P04757 whole entry): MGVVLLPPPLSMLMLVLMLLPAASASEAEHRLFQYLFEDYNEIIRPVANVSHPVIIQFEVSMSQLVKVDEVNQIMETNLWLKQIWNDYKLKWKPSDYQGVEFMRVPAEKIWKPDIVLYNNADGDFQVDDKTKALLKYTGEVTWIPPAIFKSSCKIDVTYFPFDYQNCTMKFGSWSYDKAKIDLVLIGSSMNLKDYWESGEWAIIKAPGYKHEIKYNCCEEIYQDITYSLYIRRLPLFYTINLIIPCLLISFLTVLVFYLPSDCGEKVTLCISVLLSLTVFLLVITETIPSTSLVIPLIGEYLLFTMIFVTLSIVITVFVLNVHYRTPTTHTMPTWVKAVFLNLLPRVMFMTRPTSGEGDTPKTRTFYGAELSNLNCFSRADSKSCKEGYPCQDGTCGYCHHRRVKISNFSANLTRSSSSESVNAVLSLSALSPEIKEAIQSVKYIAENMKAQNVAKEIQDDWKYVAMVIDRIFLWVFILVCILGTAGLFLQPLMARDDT
Sequence of Neuronal acetylcholine receptor; alpha3/beta4 (P12392 whole entry): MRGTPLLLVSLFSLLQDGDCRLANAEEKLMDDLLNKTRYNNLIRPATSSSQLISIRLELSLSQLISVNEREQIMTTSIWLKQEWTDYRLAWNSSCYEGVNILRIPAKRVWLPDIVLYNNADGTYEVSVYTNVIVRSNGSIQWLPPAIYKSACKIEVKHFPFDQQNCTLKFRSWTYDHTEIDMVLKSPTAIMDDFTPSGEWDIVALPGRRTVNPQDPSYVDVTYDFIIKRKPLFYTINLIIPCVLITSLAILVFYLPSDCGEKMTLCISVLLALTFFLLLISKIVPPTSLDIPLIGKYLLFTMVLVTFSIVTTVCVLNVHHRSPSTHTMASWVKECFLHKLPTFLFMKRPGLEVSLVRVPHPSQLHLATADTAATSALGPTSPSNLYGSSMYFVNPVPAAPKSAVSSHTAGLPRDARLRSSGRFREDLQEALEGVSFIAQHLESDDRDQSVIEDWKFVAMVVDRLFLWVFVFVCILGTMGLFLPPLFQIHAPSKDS

Compound: O=[N+]([O-])c1ccc(C[N+]23CC[C@@H]4[C@@H]5[C@@H]6[C@@H](OCC=C(C2)[C@@H]6C[C@@H]43)N2c3ccccc3[C@@]34CC[N+]6(Cc7ccc([N+](=O)[O-])cc7)CC7=CCO[C@H]([C@@H]([C@H]23)[C@H]7C[C@@H]46)N5c2ccccc2)cc1.[Br-].[Br-] (stereo partly drawn)
- IC50 [1]: 360 nM and 363 nM
- Ki [2]: 58 nM
- pKi [2]: 7.24
- Ki [3]: 37 nM
- pKi [3]: 7.43
- Ki [4]: 130 nM
- pKi [4]: 6.89
- IC50 [5]: > 100000 nM
- pIC50 ([5]; hek293): < 4
- Ki [6]: > 100000 nM
- pKi ([6]; hek293): < 4
- Activity (tsA201 [7]): inactive
- IC50 ([8]; read-out: IC50): 19000 nM
- IC50 ([8]; read-out: pIC50 (converted)): 19500 nM
- Activity (tsA201 [9]): inactive
- Ki [10]: 50 nM
- pKi [10]: 7.3
- Ki [11]: 18 nM
- pKi [11]: 7.74
- Ki ([12]; read-out: Ki): 29 nM
- Ki ([12]; read-out: pKi (converted)): 31.6 nM
- IC50 ([13]; read-out: IC50): 25000 nM
- IC50 ([13]; read-out: pIC50 (converted)): 25100 nM
- pIC50 ([14]; hek293): < 4
- IC50 ([14]; read-out: IC50): > 100000 nM
- Ki [15]: 32 nM
- pKi [15]: 7.5
- Ki [16]: 23000 nM
- pKi ([17]; hek293): < 4
- Ki ([17]; read-out: Ki): > 100000 nM
- IC50 ([18]; read-out: IC50): 15000 nM
- IC50 ([18]; read-out: pIC50 (converted)): 15500 nM
- Ki [19]: 35 nM
- pKi [19]: 7.45
- Ki [20]: 31 nM
- pKi [20]: 7.51
- IC50 (cells; read-out: IC50): > 100000 nM
- IC50 (cells; read-out: pIC50 (converted)): > 100000 nM
- IC50 ([21]; read-out: IC50): 370 nM
- IC50 ([21]; read-out: pIC50 (converted)): 372 nM
- Activity (tsA201 [22]): inactive
- Ki [23]: 34 nM
- pKi [23]: 7.47
